Bioassay records deposited in PubChem by several laboratories.
Rows were chosen to be rich in hits. Some 2.6% of all compounds tested hit in one or more screens of this group.
GSTO1 inh – inhibitors of recombinant GSTO1, primary screen, counter-screen for RBBP9 inhibitor project, biochemical, fluorescence polarization | Glutathione S-transferase omega-1 (Homo sapiens), P78417 | activity-based probe fluorescence polarization | inhibition, % at 5.96 µM | 300,000 tested, 1.1% active;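 active means inhibition above the campaign mean inhibition plus 3 SD, cut at about 35% in these data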;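 further: 0% = GSTO1-1 with DMSO and 100% = wells lacking GSTO1-1 enzyme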
Target sequence (P78417 whole entry, looked up): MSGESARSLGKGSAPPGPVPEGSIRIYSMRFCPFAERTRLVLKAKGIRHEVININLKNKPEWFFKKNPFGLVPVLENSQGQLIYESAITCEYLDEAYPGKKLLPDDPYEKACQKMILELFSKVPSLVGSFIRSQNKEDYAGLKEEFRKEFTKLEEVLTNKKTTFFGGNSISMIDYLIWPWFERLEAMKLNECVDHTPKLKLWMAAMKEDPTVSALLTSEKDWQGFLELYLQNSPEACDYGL
Apaf-1 inh – inhibitors of human Apaf-1 apoptosome, primary screen, biochemical, DEVD-Rh110 fluorescence, uHTS. inhibition, % at 20 µM. 330,000 tested, 0.71% active. AID 489030, 2010. reconstituted apoptosome caspase-3 activity; active means inhibition of at least 40% at 20 µM;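 further: plate controls were DMSO wells for no effect and DEVD-CHO caspase inhibitor wells for full effect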
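System: Apoptosome proteins | Medium: Hepes pH 7.5 with detergent and BSA | Also added: Cytochrome c trigger plus (Z-DEVD)2-Rh110 caspase-3 substrate | Incubation: 30 min compound preincubation, 50 min activation, room temperature | Detection: Rhodamine 110 fluorescence at Ex 480/Em 540 nm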
TDP2 inh – human TDP2 enzyme inhibitors, primary screen, biochemical, epi absorbance, recombinant enzyme; Tyrosyl-DNA phosphodiesterase 2 (Homo sapiens), O95551; AID 720702, 2013; inhibition, % at 12.8 µM; 370,000 tested, 0.34% active; T5PNP hydrolysis, p-nitrophenol absorbance 415 nm;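 active means inhibition above the mean of all tested compounds plus 3 SD, set per campaign, cut at about 25% in these data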;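 further: 0% = DMSO with enzyme and 100% = buffer with substrate but no TDP2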
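Assay system: Recombinant human TDP2 | Quantity: 120 nM TDP2 per well | Incubation: 2 h at 37 °C | Signal: Epi absorbance | Evaluation: Percent inhibition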
PAD4 FP inh – human PAD4 inhibitors, primary screen, biochemical, fluorescence polarization, 1536-well format; Protein-arginine deiminase type-4 (Homo sapiens), Q9UM07; AID 485272, 2010; recombinant PAD4, RCA probe fluorescence polarization; 330,000 tested, 0.41% active; inhibition, % at 6.36 µM;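 active means percent inhibition above a cutoff equal to the mean of all tested compounds plus 3 SD, cut at about 15% in these data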;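 further: 0% = PAD4 with RCA probe and DMSO and 100% = probe without PAD4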
PRMT1 FP inh – PRMT1 methyltransferase inhibitors, primary screen, biochemical, fluorescence polarization; Protein arginine N-methyltransferase 1 (Homo sapiens), Q99873; recombinant PRMT1, activity-based probe fluorescence polarization; inhibition, % at 2.79 µM; 370,000 tested, 1.3% active;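 active means inhibition above about 21% made by adding two undisclosed values, limit read from the data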
Target sequence (Q99873 whole entry, looked up): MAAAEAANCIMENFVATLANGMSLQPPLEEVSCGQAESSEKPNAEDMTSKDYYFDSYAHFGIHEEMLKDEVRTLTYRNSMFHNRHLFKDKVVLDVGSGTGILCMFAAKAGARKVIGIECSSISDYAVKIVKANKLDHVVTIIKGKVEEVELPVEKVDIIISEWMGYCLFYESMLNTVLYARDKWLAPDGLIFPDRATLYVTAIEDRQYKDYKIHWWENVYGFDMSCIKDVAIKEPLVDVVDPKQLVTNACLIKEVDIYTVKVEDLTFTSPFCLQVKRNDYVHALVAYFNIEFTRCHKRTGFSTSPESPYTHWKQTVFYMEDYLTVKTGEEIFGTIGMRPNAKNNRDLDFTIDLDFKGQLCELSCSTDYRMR
PRMT1 confirm – PRMT1 methyltransferase inhibitors, confirmation, biochemical, fluorescence polarization, triplicate; shares compounds with PRMT1 FP inh; recombinant His-PRMT1, activity-based probe fluorescence polarization; inhibition, % at 2.79 µM; 3,300 tested, 42% active;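 active means mean inhibition across replicates above the hit cutoff derived for the earlier primary screen, cut at about 22% in these data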
An asterisk follows results filed as active; · = no result shown.

SMILES	GSTO1 inh	Apaf-1 inh	TDP2 inh	PAD4 FP inh	PRMT1 FP inh	PRMT1 confirm
O=C(COc1ccccc1F)OCC(=O)c1ccc([N+](=O)[O-])cc1	·	-4	8	-8	46*	34*
O=C1c2cccc3c(N4CCCCC4)ccc(c23)C(=O)N1c1ccccc1O	7	5	-5	-9	19	·
Oc1ccc(CNc2cccc(F)c2)c2cccnc12	·	·	6	·	63*	48*
CCc1ccc(-c2cn(C3CCCCC3)c(=S)[nH]2)cc1	-4	7	-15	-2	29*	15
O=C(/C=C1\C(=O)Nc2ccccc21)/C=C1\C(=O)Nc2ccccc21	·	·	8	·	53*	74*
N#Cc1c(-c2ccc(Br)cc2)cc(-c2cccnc2)nc1N	-2	1	-1	3	-1	·
COC(=O)[C@@]1(C)[C@H]2C(=O)N(Cc3ccccc3)C(=O)[C@H]2[C@H]2CN=C(SCC(=O)c3ccccc3)N21	·	5	7	9	80*	58*
Cn1cc([C@]2(O)C(=O)Nc3ccc(Br)cc32)c2ccccc21	·	·	-1	·	4	·
CCN(CC)c1ccc(/C=N/n2c(-c3ccccc3Br)n[nH]c2=S)cc1	1	7	-3	-5	25*	8
CCCCCC(=O)Nc1nc(C)c(-c2csc(Nc3cc(OC)ccc3OC)n2)s1	-7	-8	0	-2	2	·
O=C(CC(Nc1ccc(Cl)cc1Cl)C(=O)O)c1ccccc1 (centres undefined)	1	-18	-3	-1	39*	3
CCN(CC)c1ccc(/C=C2/SC(=O)N(C(C)C)C2=O)o1	·	·	11	·	27*	-54
CCC(=S)/C=C1\Sc2ccccc2N1CCCS(=O)(=O)O	-5	-9	-9	3	34*	4
Cc1nc2ccccc2n1C(c1cccnc1)c1nc2ccccc2[nH]1 (centres undefined)	·	·	-2	·	8	·
CCC(C)(C)n1nnnc1C(C(C)C)N(Cc1ccco1)Cc1cc2cc3c(cc2[nH]c1=O)OCO3 (centres undefined)	-20	4	18	-4	41*	5
Cc1ccc(/C=C/C(=O)N2CC(C)CC(C)C2)o1 (centres undefined)	-6	1	-4	-3	40*	19
O=C(CSc1nc2c(c(C(F)(F)F)n1)CCc1ccccc1-2)NCc1ccco1	-9	19	0	-4	26*	3
N#Cc1ccc(/C=C2\CC3(OC(=O)c4ccco4)CCCN2C3)cc1 (centres undefined)	·	·	-2	·	0	·
CCC1(C)Cc2c(C#N)c(N)sc(=S)c2CO1 (centres undefined)	-3	3	-4	3	28*	27*
CCN(CC)CCCNC(=O)CC1Oc2ccccc2NC1=O (centres undefined)	·	·	-5	·	4	·
COCc1cc(N2CCN(C(=O)OC(C)(C)C)C[C@H]2C)ccc1N1CC[C@H](O)C1	·	·	2	·	61*	1
COC(=O)[C@]12CCCCC=C1N(Cc1ccccc1)C(=O)[C@H](CC(=O)NCc1cccs1)C2	·	·	-16	·	6	·
COc1cccc(NC(=O)CN(C)C(=O)CC2Sc3ccccc3NC2=O)c1 (centres undefined)	·	3	-6	-6	2	·
COCCN(C(=O)c1ccc2c(c1)C(=O)N(c1ccccc1Cl)C2=O)c1c(N)n(CC(C)C)c(=O)[nH]c1=O	·	·	4	·	0	·
CCc1cc(C(=O)Cc2cnn(-c3ccccc3)c2)c(O)cc1O	-11	1	1	1	1	·
SMILES	GSTO1 inh	Apaf-1 inh	TDP2 inh	PAD4 FP inh	PRMT1 FP inh	PRMT1 confirm
COc1ccc(C(=O)N[C@H](C(=O)OCn2nnc3ccccc3c2=O)C(C)C)cc1	·	-2	-5	·	-2	·
COc1ccc(/C=C2\CCc3c2nc2ccccc2c3C(=O)O)cc1OC	3	-4	9	-9	79*	12
C[C@@H]1C=C(C(=O)NCc2nc3ccccc3[nH]2)O[C@H](OCCCCO)C1	4	-5	-6	13	47*	33*
CCOC(=O)[C@]12CCCCC/C=C\1N(Cc1ccc(OC)cc1)C(=O)[C@H]2CC(=O)NCc1ccccc1	·	·	1	·	1	·
CN=Cc1sc2ccccc2c1O	3	-5	-2	0	52*	27*
O=C(Nc1ccc(F)cc1)NC1CCN(Cc2nnnn2Cc2ccco2)CC1	11	0	-8	0	29*	11
O=C1C(=Cc2cccc(O)c2O)SC(=S)N1CCCN1CCOCC1	·	·	2	·	82*	83*
N#Cc1cc2c(=O)n3ccccc3nc2n(Cc2ccco2)c1=NC(=O)c1ccco1	16	1	6	-1	32*	2
COCCNc1nc(-c2cc(C(=O)Nc3ccccc3)on2)cc(C(C)C)n1	-1	11	·	-4	·	·
COc1cc(OC)cc(C(=O)NC(=S)NNC(=O)Cc2cccs2)c1	-6	-1	-15	7	28*	3
N#C/C(=C\c1c[nH]c2ccccc12)C(N)=O	-1	4	-2	2	-3	·
COc1ccc(N2C(=O)CC(NCc3ccc(F)cc3)C2=O)cc1 (centres undefined)	9	-17	-15	-2	66*	2
CCN(CC)c1ccc(N)cc1S(=O)(=O)Nc1ccc(OC)cc1	1	-18	-9	3	7	·
COc1cc(CNc2ccc3[nH]c(=O)[nH]c3c2)ccc1OCC(=O)NC(C)(C)C	-5	37	7	-7	6	·
Cc1cc(C)n(CCc2nc(-c3cc4ccccc4o3)cs2)n1	7	14	2	4	2	·
C[C@H]1[C@@H](OC(=O)NCc2ccco2)CC[C@@]23CCCN2C(=O)CCC[C@@H]13	·	·	2	·	6	·
O=S(=O)(c1ccc(NC(=S)NC2CCCC2)cc1)N1CCCC1	4	7	-12	-9	0	·
CC(C)c1ccccc1NC(=O)CCc1nc2ccccc2s1	-2	-1	8	-4	32*	16
COc1sc(SC)cc1/C=N/NC(=O)c1ccncc1	4	3	-11	-1	38*	-1
Cc1cc(S(=O)(=O)N2CCOCC2)ccc1OCC(=O)Nc1ccc(Br)cc1F	-2	-2	2	-3	1	·
Cc1ccc(N2C(=O)C3C4C=CC(CNC(=S)Nc5ccc(Cl)cc5)(O4)C3C2=O)cc1 (centres undefined)	2	14	4	0	85*	29*
